ChEMBL document CHEMBL1127731, “Structure-activity study of neuropeptide FF: contribution of N-terminal regions to affinity and activity” (J Med Chem, 1994)
Where a SMILES comes first, the peptide text is derived from it. [ ]: non-standard residue; d: D form. NMeF = CN[C@@H](Cc1ccccc1)C(=O)O

Tests used:
[1] = molecular target: Neuropeptide FF receptor 2 (Rattus norvegicus, UniProt Q9EQD2); assay: Binding affinity for NPPF receptor in rat spinal cord membranes using the radioligand [125I]-[Tyr1]NPFF; assay type: cell membranes, Membrane
Procedure, shortened: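 Displacement of [125I][Tyr1]NPFF (0.1 nM final) from rat spinal cord membranes, 30 min at 25 °C, in 50 mM Tris-HCl pH 7.4 with 120 mM NaCl, 0.5% BSA, 0.1 mM bestatin, 1 mM EDTA, 0.5 mM diisopropylfluorophosphate. Unlabeled peptides 5×10^-11–10^-6 M; nonspecific binding with 10^-6 M [Tyr1]NPFF. Stopped by ice-cold buffer and centrifugation; pellet gamma-counted. Ki via Cheng-Prusoff from IC50; three determinations.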

[2] = species on record: Mus musculus; assay: Minimum effective dose able to significantly reverse morphine analgesia in male CDF1 mice by tail-flick test; assay type: functional
Procedure, shortened: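 Analog (0, 1, 2.2, 8.8 or 22 nmol) coinjected icv with 5.5 nmol morphine in 150 mM NaCl, 10 mice per group. Radiant-heat tail-flick read 15 min later, baseline 2-3 s, 6 s cutoff defined as 100% analgesia. Percent antinociception = (Tt−Tc)/(6−Tc)×100.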

Chain of Neuropeptide FF receptor 2 (Q9EQD2 whole entry): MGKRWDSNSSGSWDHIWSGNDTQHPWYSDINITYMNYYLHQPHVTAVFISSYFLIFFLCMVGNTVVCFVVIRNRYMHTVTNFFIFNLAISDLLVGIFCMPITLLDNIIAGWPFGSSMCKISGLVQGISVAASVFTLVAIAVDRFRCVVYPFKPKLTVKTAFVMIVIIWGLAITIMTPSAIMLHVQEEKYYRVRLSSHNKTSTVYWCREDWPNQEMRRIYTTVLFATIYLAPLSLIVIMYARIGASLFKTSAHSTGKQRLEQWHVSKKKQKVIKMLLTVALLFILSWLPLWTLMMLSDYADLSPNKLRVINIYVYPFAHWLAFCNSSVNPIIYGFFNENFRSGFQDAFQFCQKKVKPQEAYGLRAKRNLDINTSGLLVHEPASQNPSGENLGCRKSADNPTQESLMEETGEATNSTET

Row | Compound | Ki [1] [nM] | MED [2] [nmol]
1 | CC(C)C[C@H](N)C(=O)N[C@@H](Cc1ccccc1)C(=O)N[C@@H](CCC(N)=O)C(=O)N1CCC[C@@H]1C(=O)N[C@@H](CCC(N)=O)C(=O)N[C@@H](CCCNC(=N)N)C(=O)N[C@@H](Cc1ccccc1)C(N)=O | 33 | –
2 | NC(=O)CC[C@H](NC(=O)[C@@H]1CCCN1C(=O)[C@@H](N)CCC(N)=O)C(=O)N[C@@H](CCCN=C(N)N)C(=O)N[C@@H](Cc1ccccc1)C(N)=O | 20.9 | > 22
3 | NC(=O)CC[C@H](NC(=O)[C@H]1CCCN1C(=O)[C@@H](N)CCC(N)=O)C(=O)N[C@@H](CCCN=C(N)N)C(=O)N[C@@H](Cc1ccccc1)C(N)=O | 64 | –
4 | CC(C)C[C@H](NC(=O)[C@@H](N)Cc1ccc(O)cc1)C(=O)N[C@@H](Cc1ccccc1)C(=O)N[C@@H](CCC(N)=O)C(=O)N1CCC[C@@H]1C(=O)N[C@@H](CCC(N)=O)C(=O)N[C@@H](CCCN=C(N)N)C(=O)N[C@@H](Cc1ccccc1)C(N)=O | 30 | –
5 | NC(=O)CC[C@H](NC(=O)[C@H]1CCCN1)C(=O)N[C@@H](CCCN=C(N)N)C(=O)N[C@@H](Cc1ccccc1)C(N)=O | 94 | –
6 | NC(=O)CC[C@H](NC(=O)[C@H]1CCCN1C(=O)[C@H](CCC(N)=O)NC(=O)[C@@H](N)Cc1ccccc1)C(=O)N[C@@H](CCCN=C(N)N)C(=O)N[C@@H](Cc1ccccc1)C(N)=O | 45 | –
7 | CC(C)C[C@H](NC(=O)[C@@H](N)Cc1ccccc1)C(=O)N[C@@H](Cc1ccccc1)C(=O)N[C@@H](CCC(N)=O)C(=O)N1CCC[C@H]1C(=O)N[C@@H](CCC(N)=O)C(=O)N[C@@H](CCCN=C(N)N)C(=O)N[C@@H](Cc1ccccc1)C(N)=O | – | 22
8 | N=C(N)NCCC[C@H](NC(=O)[C@@H](N)CCC(N)=O)C(=O)N[C@@H](Cc1ccccc1)C(N)=O (H-Gln-Arg-Phe-NH2) | 300 | –
9 | H-FLFGPQRF-NH2 | 10 | –
10 | H-FLFQGQRF-NH2 | 1.2 | 8.8

The remaining compounds from weak to strong by Ki [1], led by results:

Row | Ki [1] [nM] | Compound | MED [2] [nmol]
11 | 1 | CC(C)C[C@@H](NC(=O)[C@H](N)Cc1ccc(O)cc1)C(=O)N[C@H](Cc1ccccc1)C(=O)N[C@@H](CCC(N)=O)C(=O)N1CCC[C@H]1C(=O)N[C@@H](CCC(N)=O)C(=O)N[C@@H](CCCNC(=N)N)C(=O)N[C@@H](Cc1ccccc1)C(N)=O | –
12 | 0.6 | H-FLFQPGRF-NH2 | –
13 | 0.5 | CC(C)C[C@@H](NC(=O)[C@H](N)Cc1ccc(O)cc1)C(=O)N[C@@H](Cc1ccccc1)C(=O)N[C@@H](CCC(N)=O)C(=O)N1CCC[C@H]1C(=O)N[C@@H](CCC(N)=O)C(=O)N[C@@H](CCCN=C(N)N)C(=O)N[C@@H](Cc1ccccc1)C(N)=O | –
14 | 0.43 | NC(=O)CC[C@H](NC(=O)[C@@H]1CCCN1C(=O)[C@H](CCC(N)=O)NC(=O)[C@@H](N)Cc1ccccc1)C(=O)N[C@@H](CCCN=C(N)N)C(=O)N[C@@H](Cc1ccccc1)C(N)=O | 22
15 | 0.22 | H-FLYQPQRF-NH2 | –
16 | 0.2 | CC(C)C[C@H](NC(=O)[C@@H](N)Cc1ccc(O)cc1)C(=O)N[C@@H](Cc1ccccc1)C(=O)N[C@@H](CCC(N)=O)C(=O)N1CCC[C@H]1C(=O)N[C@@H](CCC(N)=O)C(=O)N[C@@H](CCCN=C(N)N)C(=O)N[C@@H](Cc1ccccc1)C(N)=O | 8.8
17 | 0.2 | CC(C)C[C@H](N)C(=O)N[C@@H](Cc1ccccc1)C(=O)N[C@@H](CCC(N)=O)C(=O)N1CCC[C@H]1C(=O)N[C@@H](CCC(N)=O)C(=O)N[C@@H](CCCN=C(N)N)C(=O)N[C@@H](Cc1ccccc1)C(N)=O | –
18 | 0.19 | CC(C)C[C@@H](NC(=O)[C@H](N)Cc1ccc(O)cc1)C(=O)N(C)[C@@H](Cc1ccccc1)C(=O)N[C@@H](CCC(N)=O)C(=O)N1CCC[C@H]1C(=O)N[C@@H](CCC(N)=O)C(=O)N[C@@H](CCCNC(=N)N)C(=O)N[C@@H](Cc1ccccc1)C(N)=O (H-[dY][dL][NMeF]QPQRF-NH2) | –
19 | 0.16 | CC(C)C[C@H](NC(=O)[C@H](N)Cc1ccc(O)cc1)C(=O)N(C)[C@@H](Cc1ccccc1)C(=O)N[C@@H](CCC(N)=O)C(=O)N1CCC[C@H]1C(=O)N[C@@H](CCC(N)=O)C(=O)N[C@@H](CCCN=C(N)N)C(=O)N[C@@H](Cc1ccccc1)C(N)=O (H-[dY]L[NMeF]QPQRF-NH2) | 8.8
